# Measurements of several laboratories.
# PIK3CA M1043I: Phosphatidylinositol 4,5-bisphosphate 3-kinase catalytic subunit alpha isoform (PIK3CA, Homo sapiens, UniProt P42336, M1043I)
# PIK3CA: Phosphatidylinositol 4,5-bisphosphate 3-kinase catalytic subunit alpha isoform (PIK3CA, Homo sapiens, UniProt P42336)
Compound,target,effect on,action,technique,tested at,quantity,result
Cc1ccc(NC(=O)c2ccnc(C(F)(F)F)c2)cc1-c1cc(OCCO)nc(N2CCOCC2)c1,"Phosphatidylinositol 4,5-bisphosphate 3-kinase catalytic subunit alpha isoform (PIK3CA, Homo sapiens, UniProt P42336, H1047Y)",binding,,,1 µM,remaining binding,74%
C1=C/COCc2cc(ccc2OCCN2CCCC2)Nc2nccc(n2)-c2cccc(c2)COC/1,"Phosphatidylinositol 4,5-bisphosphate 3-kinase catalytic subunit alpha isoform (PIK3CA, Homo sapiens, UniProt P42336, I800L)",binding,,,0.1 µM,remaining binding,60%
CO[C@@H]1[C@H](N(C)C(=O)c2ccccc2)C[C@H]2O[C@]1(C)n1c3ccccc3c3c4c(c5c6ccccc6n2c5c31)C(=O)NC4,PIK3CA M1043I,enzyme activity,inhibitor,,1 µM,inhibition,1%
N#Cc1ccc(NC(=O)Nc2ccccc2)cc1,PIK3CA,cell-free assay,,competition with immobilised ligand,25 µM,remaining binding,92%
COc1ccc2[nH]c3c4[nH]c5ccc(OC)cc5c4c4c(c3c2c1)C(=O)NC4=O,PIK3CA,binding,,,1 µM,remaining binding,91%
C=CC(=O)N1CCC[C@@H](n2nc(-c3ccc(Oc4ccccc4)cc3)c3c(N)ncnc32)C1,"Phosphatidylinositol 4,5-bisphosphate 3-kinase catalytic subunit alpha isoform (PIK3CA, Homo sapiens, UniProt P42336, C420R)",enzyme activity,inhibitor,,1 µM,inhibition,28%
C[C@H]1CC[C@H](n2c3cnccc3c3cnc(Nc4ccc5c(n4)CCN(C(=O)CO)C5)nc32)CC1,"Phosphatidylinositol 4,5-bisphosphate 3-kinase catalytic subunit alpha isoform (PIK3CA, Homo sapiens, UniProt P42336, E542K)",cell-free assay,,,1 µM,remaining signal,100%
CC#CC(=O)N1CCC[C@H]1c1nc(-c2ccc(C(=O)Nc3ccccn3)cc2)c2c(N)nccn12,"Phosphatidylinositol 4,5-bisphosphate 3-kinase catalytic subunit alpha isoform (PIK3CA, Homo sapiens, UniProt P42336, Q546K)",enzyme activity,inhibitor,,1 µM,inhibition,38%
CCCCC(=O)Nc1ccc(-c2ccc3ncn(CCC)c(=O)c3c2)cn1,PIK3CA M1043I,binding,,competition with immobilised ligand,0.5 µM,remaining binding,91%
